# Experimental data from ChEMBL document CHEMBL1144801, “Synthesis of new benzimidazole linked pyrrolo[2,1-c][1,4]benzodiazepine conjugates with efficient DNA-binding affinity and potent cytotoxicity” (Bioorg Med Chem Lett, 2008).
# The source made the active and inactive calls. The rule behind the calls is not given here.
# Assays:
# [1] = test system: DNA; test: Binding affinity to calf thymus DNA at 1:5 (compound:DNA) molar ratio in 37degC after 18 hrs by thermal denaturation studies; assay type: nucleic-acid assay; conditions: Bos taurus
# Outline: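 Calf thymus DNA with ligand at a 1:5 ligand:DNA molar ratio in aqueous 10 mM sodium phosphate + 1 mM EDTA, pH 7.00. Mixtures were incubated at 37 °C and read at 0 h and 18 h. The read-out was the shift in helix melting temperature (ΔTm) relative to CT-DNA alone.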
# [2] = test system: CCRF-CEM; test: Cytotoxicity against human CCRF-CEM cells; assay type: functional
# [3] = test system: SK-MEL-5; test: Cytotoxicity against human SKMEL5 cells; assay type: functional
# [4] = test system: HCT-116; test: Cytotoxicity against human HCT116 cells; assay type: functional
# [5] = test system: A549; test: Cytotoxicity against human A549 cells; assay type: functional
# [6] = test system: CAKI-1; test: Cytotoxicity against human CAKI1 cells; assay type: functional
# [7] = test system: UO-31; test: Cytotoxicity against human UO31 cells; assay type: functional
# [8] = test system: OVCAR-8; test: Cytotoxicity against human OVCAR8 cells; assay type: functional
# [9] = test system: RXF 393; test: Cytotoxicity against human RXF393 cells; assay type: functional
# [10] = test system: NCI-H322M; test: Cytotoxicity against human NCI-H322M cells; assay type: functional
# [11] = Cytotoxicity against human OVCAR1 cells; assay type: functional
# [12] = test system: TK-10; test: Cytotoxicity against human TK10 cells; assay type: functional
# [13] = test system: SF-268; test: Cytotoxicity against human SF268 cells; assay type: functional
# [14] = test system: SR; test: Cytotoxicity against human SR cells; assay type: functional
# [15] = test system: NCI-H23; test: Cytotoxicity against human NCI-H23 cells; assay type: functional
# [16] = test system: U-251; test: Cytotoxicity against human U251 cells; assay type: functional
# [17] = test system: KM12; test: Cytotoxicity against human KM12 cells; assay type: functional
# [18] = test system: EKVX; test: Cytotoxicity against human EKVX cells; assay type: functional
# [19] = test system: OVCAR-4; test: Cytotoxicity against human OVCAR4 cells; assay type: functional
# [20] = test system: MDA-MB-231; test: Cytotoxicity against human MDA-MB-231 cells; assay type: functional
# [21] = test system: DU-145; test: Cytotoxicity against human DU145 cells; assay type: functional
# [22] = test system: Hs-578T; test: Cytotoxicity against human HS578T cells; assay type: functional
# [23] = test system: MDA-MB-435; test: Cytotoxicity against human MDA-MB-435 cells; assay type: functional
# [24] = test system: BT-549; test: Cytotoxicity against human BT549 cells; assay type: functional
# [25] = test system: HOP-62; test: Cytotoxicity against human HOP62 cells; assay type: functional
# [26] = test system: SF-539; test: Cytotoxicity against human SF539 cells; assay type: functional
# [27] = test system: Malme-3M; test: Cytotoxicity against human MALME3M cells; assay type: functional
# [28] = test system: MCF7; test: Cytotoxicity against human MCF7 cells; assay type: functional
# [29] = test system: T47D; test: Cytotoxicity against human T47D cells; assay type: functional
# [30] = test system: SNB-75; test: Cytotoxicity against human SNB75 cells; assay type: functional
# [31] = test system: MDA-MB-468; test: Cytotoxicity against human MDA-MB-468 cells; assay type: functional
# [32] = test system: SNB-19; test: Cytotoxicity against human SNB19 cells; assay type: functional
# [33] = test system: SK-MEL-2; test: Cytotoxicity against human SKMEL2 cells; assay type: functional
# [34] = test system: NCI/ADR-RES; test: Cytotoxicity against human NCI/ADR-RES cells; assay type: functional
# [35] = test system: UACC-257; test: Cytotoxicity against human UACC257 cells; assay type: functional
# [36] = test system: LOX IMVI; test: Cytotoxicity against human LOXIMVI cells; assay type: functional
# [37] = test system: OVCAR-3; test: Cytotoxicity against human OVCAR-3 cells; assay type: functional
# [38] = test system: A498; test: Cytotoxicity against human A498 cells; assay type: functional
# [39] = test system: SN12C; test: Cytotoxicity against human SN12C cells; assay type: functional
# [40] = test system: HT-29; test: Cytotoxicity against human HT29 cells; assay type: functional
# [41] = test system: NCI-H460; test: Cytotoxicity against human NCI-H460 cells; assay type: functional
# [42] = test system: 786-0; test: Cytotoxicity against human 786-0 cells; assay type: functional
# [43] = test system: Bacilli; test: Inhibition of Bacillus amyloli BamH1 restriction endonuclease-mediated pBR322 cleavage by RED100-restriction endonuclease digestion assay
# Outline: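 Plasmid pBR322 exposed to the conjugate, then digested with BamH1 (20 U) for 1 h at 37 °C. Cut and uncut products separated by agarose gel electrophoresis and visualized by ethidium bromide staining under UV. Controls were untreated pBR322 and a complete BamH1 digest.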
# [44] = test system: UACC-62; test: Cytotoxicity against human UACC62 cells; assay type: functional
# [45] = test system: HOP-92; test: Cytotoxicity against human HOP92 cells; assay type: functional
# [46] = test system: SK-OV-3; test: Cytotoxicity against human SKOV3 cells; assay type: functional
# [47] = test system: ACHN; test: Cytotoxicity against human ACHN cells; assay type: functional
# [48] = test system: OVCAR-5; test: Cytotoxicity against human OVCAR5 cells; assay type: functional
# [49] = test system: COLO 205; test: Cytotoxicity against human COLO205 cells; assay type: functional
# [50] = test system: M14; test: Cytotoxicity against human M14 cells; assay type: functional
# [51] = test system: RPMI-8226; test: Cytotoxicity against human RPMI8226 cells; assay type: functional
# [52] = test system: SW-620; test: Cytotoxicity against human SW620 cells; assay type: functional
# [53] = test system: HCT-15; test: Cytotoxicity against human HCT15 cells; assay type: functional
# [54] = test system: MOLT-4; test: Cytotoxicity against human MOLT4 cells; assay type: functional
# [55] = test system: NCI-H226; test: Cytotoxicity against human NCI-H226 cells; assay type: functional
# [56] = test system: NCI-H522; test: Cytotoxicity against human NCI-H522 cells; assay type: functional
# [57] = Cytotoxicity against human HL60(TB) cells; assay type: functional, HL-60(TB); conditions: HL-60
# [58] = test system: SK-MEL-28; test: Cytotoxicity against human SKMEL28 cells; assay type: functional
# [59] = test system: K562; test: Cytotoxicity against human K562 cells; assay type: functional
# [60] = test system: HCC 2998; test: Cytotoxicity against human HCC2998 cells; assay type: functional
structure (smiles),measurement,setting,value
COc1cc2c(cc1OCCCn1c(-c3ccco3)nc3ccccc31)N=C[C@@H]1CCCN1C2=O,ΔTm,[1],6.1 °C
COc1cc2c(cc1OCCCn1c(-c3cccs3)nc3ccccc31)N=C[C@@H]1CCCN1C2=O,ΔTm,[1],5.1 °C
COc1cc2c(cc1OCCCCCn1c(-c3cccs3)nc3ccccc31)N=C[C@@H]1CCCN1C2=O,ΔTm,[1],6.1 °C
COc1cc2c(cc1OCCCCCn1c(-c3ccco3)nc3ccccc31)N=C[C@@H]1CCCN1C2=O,GI50,[2],< 10 nM
same,GI50,[3],< 10 nM
same,GI50,[4],< 10 nM
same,GI50,[5],< 0.01 µM
same,GI50,[6],< 10 nM
same,GI50,[7],100 nM
same,GI50,[8],< 10 nM
same,GI50,[9],< 10 nM
same,GI50,[10],30 nM
same,GI50,[11],10 nM
same,GI50,[12],10 nM
same,GI50,[13],< 10 nM
same,GI50,[14],< 10 nM
same,GI50,[15],< 10 nM
same,GI50,[16],< 10 nM
same,GI50,[17],< 10 nM
same,GI50,[18],< 0.01 µM
same,GI50,[19],< 10 nM
same,GI50,[20],10 nM
same,GI50,[21],20 nM
same,GI50,[22],< 10 nM
same,GI50,[23],< 10 nM
same,GI50,[24],< 10 nM
same,GI50,[25],< 10 nM
same,GI50,[26],< 10 nM
same,GI50,[27],10 nM
same,GI50,[28],< 10 nM
same,GI50,[29],< 10 nM
same,GI50,[30],< 10 nM
same,GI50,[31],< 10 nM
same,GI50,[32],< 10 nM
same,GI50,[33],20 nM
same,GI50,[34],230 nM
same,GI50,[35],< 10 nM
same,GI50,[36],< 10 nM
same,GI50,[37],< 10 nM
same,ΔTm,[1],7 °C
same,GI50,[38],< 10 nM
same,GI50,[39],< 10 nM
same,GI50,[40],< 10 nM
same,GI50,[41],< 10 nM
same,GI50,[42],< 10 nM
same,Activity,[43],Active
same,GI50,[44],< 10 nM
same,GI50,[45],10 nM
same,GI50,[46],< 0.01 µM
same,GI50,[47],< 10 nM
same,GI50,[48],< 0.01 µM
same,GI50,[49],< 10 nM
same,GI50,[50],< 10 nM
same,GI50,[51],< 10 nM
same,GI50,[52],< 10 nM
same,GI50,[53],20 nM
same,GI50,[54],< 0.01 µM
same,GI50,[55],< 10 nM
same,GI50,[56],< 10 nM
same,GI50,[57],< 0.01 µM
same,GI50,[58],< 10 nM
same,GI50,[59],< 0.01 µM
COc1cc2c(cc1O)N=C[C@@H]1CCCN1C2=O,ΔTm,[1],0.7 °C
COc1cc2c(cc1OCCCCn1c(-c3ccco3)nc3ccccc31)N=C[C@@H]1CCCN1C2=O,ΔTm,[1],0 °C
same,Activity,[43],inactive
COc1cc2c(cc1OCCCCCn1c(-c3cccs3)nc3ccccc31)NC(=O)[C@@H]1CCCN1C2=O,ΔTm,[1],0.8 °C
COc1cc2c(cc1OCCCn1c(-c3ccco3)nc3ccccc31)NC(=O)[C@@H]1CCCN1C2=O,ΔTm,[1],0.7 °C
COc1cc2c(cc1OCCCCn1c(-c3cccs3)nc3ccccc31)N=C[C@@H]1CCCN1C2=O,GI50,[2],240 nM
same,GI50,[3],1090 nM
same,GI50,[4],1750 nM
same,GI50,[5],3.22 µM
same,GI50,[6],940 nM
same,GI50,[7],1230 nM
same,GI50,[8],2580 nM
same,GI50,[9],1340 nM
same,GI50,[10],2700 nM
same,GI50,[11],750 nM
same,GI50,[12],2090 nM
same,GI50,[60],2080 nM
same,GI50,[13],1800 nM
same,GI50,[14],450 nM
same,GI50,[15],2050 nM
same,GI50,[16],1770 nM
same,GI50,[17],1920 nM
same,GI50,[18],3.36 µM
same,GI50,[19],1610 nM
same,GI50,[20],1390 nM
same,GI50,[21],1320 nM
same,GI50,[22],1700 nM
same,GI50,[23],1390 nM
same,GI50,[24],410 nM
same,GI50,[26],1720 nM
same,GI50,[27],1740 nM
same,GI50,[28],660 nM
same,GI50,[29],500 nM
same,GI50,[30],1220 nM
same,GI50,[31],330 nM
same,GI50,[32],1530 nM
same,GI50,[33],1470 nM
same,GI50,[34],3240 nM
same,GI50,[35],2540 nM
same,GI50,[36],780 nM
same,GI50,[37],1720 nM
same,ΔTm,[1],1 °C
same,GI50,[38],1680 nM
same,GI50,[39],2500 nM
same,GI50,[40],1970 nM
same,GI50,[41],1550 nM
same,GI50,[42],1710 nM
same,GI50,[44],1570 nM
same,GI50,[45],1330 nM
same,GI50,[46],3.32 µM
same,GI50,[47],2810 nM
same,GI50,[48],3.27 µM
same,GI50,[49],1070 nM
same,GI50,[50],1350 nM
same,GI50,[51],310 nM
same,GI50,[52],1840 nM
same,GI50,[53],3190 nM
same,GI50,[54],3.79 µM
same,GI50,[55],2130 nM
same,GI50,[56],1040 nM
same,GI50,[57],5.18 µM
same,GI50,[58],1530 nM
same,GI50,[59],15.5 µM
